Screens (PubChem)
RGS4 inh: human RGS4 inhibition; P49798; HEK293 M3R/RGS4 inducible, Fluo-4 calcium flux; hits give high values; triggered by carbachol at its EC20; B-score at 10 µM; hit rate 0.45% among 310,000; AID 463165;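 active = B-score, a plate-corrected calcium signal, over three deviations above library mean, with baseline fluorescence within five deviations of library mean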;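 note: RGS4 expression induced by doxycycline in cells with stable M3 receptor; B-score is computed from the integrated fluorescence ratio over baseline after carbachol; higher B-score means a larger calcium signal and so more RGS4 inhibition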
Target sequence (P49798 whole entry, looked up): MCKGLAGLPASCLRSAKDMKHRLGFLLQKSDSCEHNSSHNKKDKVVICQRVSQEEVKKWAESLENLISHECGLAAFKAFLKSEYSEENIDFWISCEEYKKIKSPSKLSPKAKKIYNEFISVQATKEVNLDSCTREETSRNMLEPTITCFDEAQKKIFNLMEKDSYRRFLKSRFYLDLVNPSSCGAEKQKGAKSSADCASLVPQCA
MrgX1 agonist: human MrgX1 receptor agonism, primary screen; Q96LB2; MrgX1-HEK293 cells, Fluo-4 calcium fluorescence, agonist mode; hits give high values; B-score at 10 µM; hit rate 0.44% among 310,000; AID 588627;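 active = calcium response B-score plate-corrected fluorescence ratio at least 3 library SD, with starting fluorescence B-score inside 5 SD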
Target sequence (Q96LB2 whole entry, looked up): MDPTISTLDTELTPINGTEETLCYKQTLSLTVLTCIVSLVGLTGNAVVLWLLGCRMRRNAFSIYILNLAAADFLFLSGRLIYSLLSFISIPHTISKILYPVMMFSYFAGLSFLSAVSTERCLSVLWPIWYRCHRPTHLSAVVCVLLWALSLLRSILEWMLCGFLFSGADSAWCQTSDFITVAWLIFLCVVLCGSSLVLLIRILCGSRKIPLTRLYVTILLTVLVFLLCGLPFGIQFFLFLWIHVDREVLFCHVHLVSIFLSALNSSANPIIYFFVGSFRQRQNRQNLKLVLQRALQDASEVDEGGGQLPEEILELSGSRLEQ
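System: HEK293 cells stably expressing human MrgX1 receptor; Dosing: test compound in the initial addition of three; Schedule: overnight plating, then 30 min 37 °C plus 30 min room-temperature dye loading; Detection: kinetic calcium dye fluorescence, Fluo-4 NW; Controls: per-plate positive and negative controls for Z′ factor.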
MrgX1 antagonist: human MrgX1 receptor antagonism, primary screen; B-score at 10 µM; hit rate 1.3% among 310,000; MRGX1-HEK293 calcium flux, Fluo-4, BAM8-22 antagonism; hits give low values;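 active = calcium-response B-score plate-corrected more than 3 library SD below zero, starting fluorescence within 5 deviations, no agonist response on first addition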;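 note: peak minus trough fluorescence over baseline after final BAM8-22 challenge near maximal dose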
MrgX1 allo act: human MrgX1 positive allosteric modulation, primary screen. MrgX1-HEK293, Fluo-4 calcium flux, FDSS; hits give high values. B-score at 10 µM. hit rate 0.63% among 310,000. AID 588675;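 active = plate-corrected calcium response at least 3 library SD above typical, normal starting fluorescence, not activating the receptor alone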;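 note: compound read alongside a low EC10 to EC30 dose of BAM8-22 agonist; peak minus trough fluorescence over baseline measured at the second addition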
RGS4 act: potentiators or activators of RGS4 | hit rate 0.92% among 310,000 | B-score at 10 µM | HEK293 M3R/inducible RGS4, carbachol calcium flux Fluo4; hits give low values | AID 463111;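 active = B-score of the integrated calcium signal more than 4 SD below the library mean, with starting fluorescence not abnormally high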;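 note: negative B-score means reduced calcium response which marks RGS4 activation or potentiation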
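Assay system: HEK293 FlpIn-TREx cells, stable M3R, doxycycline-inducible RGS4 / Probe or stimulus: carbachol, ECmax concentration / Times: overnight RGS4 induction, 30 min dye load 37 °C, 20 min compound RT / Signal: kinetic calcium fluorescence imaging with Fluo4-AM dye, 2 µM / Measure: Agonist-evoked peak-minus-minimum fluorescence over baseline, integrated ratio, B score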
Numbers without * were called inactive; i = inactive; x = no result shown; ! = repeats disagree. An excerpt weighted towards active compounds, which were near 3.5% of everything screened.

SMILES | RGS4 inh | MrgX1 agonist | MrgX1 antagonist | MrgX1 allo act | RGS4 act
COc1cccc(NC(=O)c2cc3cccc(OC)c3o/c2=N\O)c1 | 6.1* | i | i | i | i
O=C(NC1CCCCC1)c1sc(=S)n2c1[nH]c(=O)c1ccccc12 | i | 47* | i | i | i
Cc1ccc(Oc2ncccc2/C=N/OCc2ccc(Cl)cc2Cl)cc1 | i | i | i | 7.3* | i
CCC(=O)C1CCCN(C(=O)c2ccc3nc(-c4cccc(OC)c4)oc3c2)C1 (configuration not stated) | i | i | i | i | i
COc1ccc(N=CC2=C(O)CC(C)(C)CC2=O)cc1 | i | i | -6.5* | i | i
CC(=O)OCC1=C(C(=O)O)N2C(=O)C(NC(=O)c3ccc(F)cc3)C2SC1 (configuration not stated) | i | i | i | i | i
COc1cc(/C=C2\CCC/C(=C\c3ccc(O)c(OC)c3)C2=O)ccc1O | i | i | -5.7* | i | -9.9*
COCC1CCN(Cc2nc(-c3ccc(OC)cc3)no2)CC1 | i | i | i | i | i
COc1ccc(/C=c2\s/c(=C/C(=O)c3ccc(C)cc3)[nH]c2=O)cc1OC | i | 29* | i | i | i
COC(=O)/C=C1/S/C(=N/NC(=O)c2ccccc2OC)NC1=O | i | i | i | i | i
Cc1nc2nc(CCNS(=O)(=O)c3ccc(Cl)cc3)cn2nc1C | i | i | i | i | i
Cc1ccc(CNC(=O)C2CCCN2C(=O)Nc2ccc(C)cc2)cc1 (configuration not stated) | i | i | i | i | i
COc1ccc(N(CC(=O)Nc2cc([N+](=O)[O-])ccc2C)S(C)(=O)=O)cc1OC | i | i | i | i | i
Cc1cc(C=C2C(=O)c3ccccc3C2=O)c(C)n1-c1cccc(C(=O)O)c1 | i | i | i | 10* | i
CC(=O)Nc1cccc(NC(=S)Nc2cccc(Cl)c2C)c1 | i | i | i | i | i
CCN(C(=O)COC(=O)CNC(=O)c1ccc2ccccc2c1)C1CCS(=O)(=O)C1 (configuration not stated) | i | i | i | i | i
CCC(=O)Nc1cccc(C2=NOC3(C2)C[C@@H](C(N)=O)N(C(=O)COc2ccc(Cl)cc2)C3)c1 (some centres not stated) | i | i | i | 8.9* | i
O=C(NCC(c1ccco1)N1CCCC1)c1ccccc1Sc1ccc(C(F)(F)F)cc1[N+](=O)[O-] (configuration not stated) | i | i | i | i | -9*
O=C1NN(c2ccccc2)C(=O)/C1=C/c1cccs1 | i | 43* | i | i | i
c1ccc(CCCN2CCOCC2)cc1 | i | i | i | i | i
COc1ccc(CN2CCCC(C(=O)c3cccc(C(F)(F)F)c3)C2)cc1O (configuration not stated) | i | i | i | i | -7.6*
O=C(NC1CCCCCC1)c1ccc(=O)n(Cc2ccccc2)n1 | i | i | i | i | i
COc1ccc(-c2csc(NC(=O)CSc3n[nH]c(N)n3)n2)cc1 | i | i | i | i | i
Cc1ccccc1OCCNc1cc(N2CCN(CCO)CC2)ccc1[N+](=O)[O-] | i | i | i | i | i
COC(=O)c1ccccc1NC(=O)CCCn1nc([N+](=O)[O-])c(Br)c1C | i | i | i | i | i
SMILES | RGS4 inh | MrgX1 agonist | MrgX1 antagonist | MrgX1 allo act | RGS4 act
CCN(CCCC(=O)c1ccc(F)cc1)CCc1ccccc1 | i | i | i | i | -7.1*
O=[N+]([O-])c1cccc(/C=N/Nc2nc(NCc3ccccc3)nc(N3CCOCC3)n2)c1O | i | 34* | i | i | i
CC1CCC(C(C)C)C(OP(=O)(c2ccccc2)C(O)c2ccncc2)C1 (configuration not stated) | i | i | i | i | i
CC(C)OC(=O)c1cc(NC(=S)Nc2ccc([N+](=O)[O-])cc2)cc(C(=O)OC(C)C)c1 | i | i | -6.7* | i | i
COc1ccc(C2C(C#N)=C(C)NC3=C2C(=O)c2ccccc23)cc1 (configuration not stated) | i | i | i | i | -7.4*
OCC1(CCc2ccccc2)CCN(C/C=C/c2ccccc2)CC1 | i | i | i | i | i
COc1cc(/C=c2\s/c(=C(/C#N)C(=O)N3CCCC3)n(-c3ccccc3)c2=O)ccc1O | i | i | i | 14* | i
CN(Cc1ccccc1C#N)S(=O)(=O)c1cccs1 | i | i | i | i | i
COCC(=O)NNC(=S)Nc1cccc(C)c1C | i | i | -5.1* | i | i
COc1ccc(OC)c(NC(=O)c2ccc(-c3cccs3)cc2)c1 | i | i | i | i | i
Cc1ccc(CN2CCN(Cc3cn[nH]c3C3CCCCC3)CC2CCO)cc1 (configuration not stated) | i | i | i | i | i
COc1cccc(NC(=O)COC(=O)CCCC2=NS(=O)(=O)c3ccccc3N2)c1 | i | i | i | i | i
COc1ccc(OC)c(C2=C/C(=C/c3ccccn3)C(=O)O2)c1 | i | i | i | i | -7.9*
CCN(CC)CCN1C(=O)/C(=C\c2ccc(Cl)c([N+](=O)[O-])c2)SC1=Nc1ccc(OC)cc1 | 27* | i | i | i | i
CCOC(=O)Nc1ccc2c(c1)N(C(=O)N1CCN(C)CC1)c1ccccc1S2 | i | i | i | i | -7.3*
CCOc1ccccc1N1CCN(C(=O)NCc2ccc(Cl)cc2)CC1 | i | i | i | i | i
Cc1cc(C)nc(OC(=O)c2c(Cl)cc(Cl)cc2Cl)n1 | i | i | i | i | i
CCN(CC)C(=O)c1ccc(NS(=O)(=O)c2ccc3[nH]c(=O)[nH]c3c2)cc1 | i | i | i | i | i
COC(=O)C(C)NC(=O)CNS(=O)(=O)c1ccc(F)cc1 (configuration not stated) | i | i | i | i | i
CCC(C)NC(=O)CSc1nnc(-c2cc(OC)c(OC)c(OC)c2)c(-c2cc(OC)c(OC)c(OC)c2)n1 (configuration not stated) | i | i | i | i | i
